Entries after “also recorded” stand apart in the source; their conditions may differ. Where two headings read alike, the source gives them in different places. Marks after values point to notes of the source that are not given here.
What was measured:
[1] = test system: Salmonella typhimurium TA989; experiment: Ames genotoxicity test, TA989; assay type: cell-based
[2] = test system: Salmonella typhimurium TA100; experiment: Ames genotoxicity test, TA100; assay type: cell-based
[3] = Metabolic stability in human and animal liver microsomes, stated across species; assay type: in vitro ADME, dog, rat, mouse
[4] = rat, microsomes
[5] = test system: free radical-induced peroxidation; conditions: in vitro; cited from earlier work
[6] = rat, in vivo; cited from earlier work
[7] = test system: H4IIE rat hepatoma cell line; experiment: CeeTox analysis, cellular toxicity panel; assay type: cell-based
[8] = human, microsomes
[9] = test system: rat intraluminal suture stroke model; conditions: cited from earlier work
P-glycoprotein (PgP) = experiment: P-glycoprotein; assay type: cell-based, rat; conditions: 50 μM
Summary of the method: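 H4IIE cells were exposed to the test compound at a single concentration (50 μM), with and without the PgP inhibitor cyclosporin A. Toxicity was measured by MTT assay and expressed as % control for each condition. The % difference was taken as the PgP interaction measure. The compound came from a DMSO stock, with a DMSO control, in a blinded contract CeeTox study.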

HT22 cells [10] = experiment: Oxidative glutamate toxicity; assay type: cell-based
Summary of the method: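 HT22 cells (DMEM, 10% FCS) were given the test compound, then 5 mM glutamate 30 min later to deplete GSH. Cell survival was measured 24 h after glutamate. Experiments were repeated at least three times in triplicate, shown as mean ± SD, and analysed by ANOVA with Bonferroni's test (P<0.05).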

[11] = dog, microsomes
HT22 cells [12] = experiment: HT22 cell ATP content in the in vitro ischemia assay; assay type: cell-based; conditions: 20 μM IAA; highest dose tested (10 μM)
HT22 hippocampal neurons = experiment: In vitro ischemia assay; assay type: cell-based
Summary of the method: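 HT22 cells were grown in DMEM with 10% FCS and seeded at 5×10^3 cells/well. Next day they were switched to DMEM with 7.5% DFCS and given 20 μM iodoacetic acid ± test compound for 2 h, then fresh IAA-free medium with compound for 20 h. MTT (5 μg/ml) ran 4 h at 37°C, was solubilised in 50% DMF/20% SDS pH 4.7, and A570 was read next day. Runs were done ≥3 times in triplicate; ANOVA/Bonferroni.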

[13] = microsomes
HT22 hippocampal cells = experiment: HT22 neuroprotection, IAA or oxidative glutamate toxicity assays stated together; assay type: cell-based; conditions: read-out: EC50, neuroprotection, either IAA or oxidative glutamate toxicity assay
[14] = oxidative glutamate toxicity assay

Nc1ccc2cc3ccccc3cc2c1 [2-aminoanthracene, reference compound]
Mean no. of positive wells ([1]; TA989+S9, positive control): 48.00 | Mean no. of positive wells ([1]; TA989−S9, positive control): 36.00 | Mean no. of positive wells ([2]; TA100+S9, positive control): 48.00 | Mean no. of positive wells ([2]; TA100−S9, positive control): 48.00

C[C@]12CC[C@H]3[C@@H](CCC4=CC(=O)CC[C@@]43C)[C@@H]1CC[C@@H]2O [testosterone, reference compound]
half-life ([3]; human): 10 to 32 min

Stilbazulenyl nitrone [STAZN]
Half-life t1/2 [4]: > 60 min | Half-life t1/2, calculated value in parentheses [4]: 95 min | Percent remaining of initial compound ([4]; 10 min): 82.4% | Percent remaining of initial compound ([4]; 20 min): 76.6% | Percent remaining of initial compound ([4]; 0.5 h): 80.3% | drug metabolized ([4]; 0.5 h): 20% | Percent remaining of initial compound ([4]; 1 h): 122 ^d % | potency relative to NXY-059 at inhibiting free radical-induced peroxidation [5]: 300 times | circulating half-life t1/2, first phase of biexponential decline in blood levels [6]: 28 min | Mean no. of positive wells ([1]; TA989+S9, .001963 mg/ml): 2.33 | Mean no. of positive wells ([1]; TA989+S9, .003906 mg/ml): 1.33 | Mean no. of positive wells ([1]; TA989+S9, .007813 mg/ml): 5.00 | Mean no. of positive wells ([1]; TA989+S9, .015625 mg/ml): 3.00 | Mean no. of positive wells ([1]; TA989+S9, .03125 mg/ml): 4.00 | Mean no. of positive wells ([1]; TA989+S9, .0625 mg/ml): 2.33 | mutagenicity (Ames test outcome) ([1]; TA989, with or without S9, up to 0.0625 mg/ml (0.106 mM)): lack of mutagenicity; also recorded: not mutagenic | Mean no. of positive wells ([1]; TA989−S9, .001963 mg/ml): 1.33 | Mean no. of positive wells ([1]; TA989−S9, .003906 mg/ml): 1.33 | Mean no. of positive wells ([1]; TA989−S9, .007813 mg/ml): 0.33 | Mean no. of positive wells ([1]; TA989−S9, .015625 mg/ml): 0.67 | Mean no. of positive wells ([1]; TA989−S9, .03125 mg/ml): 0.00 | Mean no. of positive wells ([1]; TA989−S9, .0625 mg/ml): 0.67 | decrease in cellular ATP content ([7]; H4IIE cells, 300 μM): ~35% | ATP TC50 ([7]; H4IIE cells, 24 h): >300 µM | Cell number TC50 ([7]; H4IIE cells, 24 h): >300 µM | MTT TC50 ([7]; H4IIE cells, 24 h): >300 µM | MemTox TC50 ([7]; H4IIE cells, 24 h): >300 µM | Total GSH TC50 ([7]; H4IIE cells, 24 h): >300 µM | TC50 for all general toxicity measures ([7]; H4IIE cells, 24 h, all assays): > 300 µM | Membrane lipid peroxidation ([7]; H4IIE cells, measured as 8-isoprostane): 0 | therapeutic safety window (efficacy/toxicity ratio) ([7]; in vitro, HT22 EC50 vs CeeTox toxicity): 60–150 fold | Half-life t1/2 [8]: 78 min | Percent remaining of initial compound ([8]; 10 min): 57.7% | Percent remaining of initial compound ([8]; 20 min): 39.7% | Percent remaining of initial compound ([8]; 0.5 h): 46.9% | Percent remaining of initial compound ([8]; 1 h): 49.1% | drug metabolized ([8]; 1 h): approximately 50% | effect on behavior [9]: improved behavior measured up to 30 days following ischemia | effect on infarct volume [9]: reduced infarct volume in a dose- and time-dependent manner | neuroprotective doses, times lower than NXY-059 [9]: 300–600 times | interaction with PgP transporters (P-glycoprotein (PgP)): low-level interaction | % Control (compound + CSA) (P-glycoprotein (PgP); MTT, H4IIE cells, with cyclosporin A): 83.4% | % Control (compound) (P-glycoprotein (PgP); MTT, H4IIE cells, without CSA): 100.3% | % Difference (P-glycoprotein (PgP); without vs with CSA): 16.9% | concentration at which significance was first achieved (HT22 cells [10]; 5 mM glutamate, HT22 cells): 5 µM | increase in survival (HT22 cells [10]; [14]): 416% | maximal level of protection, of total cell survival (HT22 cells [10]; [14]): ~52% | half-life [3]: 60 to 78 min | Half-life t1/2 [11]: 71 min | Percent remaining of initial compound ([11]; 10 min): 56.2% | Percent remaining of initial compound ([11]; 20 min): 65.5% | Percent remaining of initial compound ([11]; 0.5 h): 54.5% | Percent remaining of initial compound ([11]; 1 h): 47.6% | drug metabolized ([11]; 1 h): approximately 50% | Mean no. of positive wells ([2]; TA100+S9, .001963 mg/ml): 7.33 | Mean no. of positive wells ([2]; TA100+S9, .003906 mg/ml): 6.33 | Mean no. of positive wells ([2]; TA100+S9, .007813 mg/ml): 6.67 | Mean no. of positive wells ([2]; TA100+S9, .015625 mg/ml): 6.33 | Mean no. of positive wells ([2]; TA100+S9, .03125 mg/ml): 10.67 | Mean no. of positive wells ([2]; TA100+S9, .0625 mg/ml): 8.67 | mutagenicity (Ames test outcome) ([2]; TA100, with or without S9, up to 0.0625 mg/ml (0.106 mM)): lack of mutagenicity; also recorded: not mutagenic | Mean no. of positive wells ([2]; TA100−S9, .001963 mg/ml): 5.00 | Mean no. of positive wells ([2]; TA100−S9, .003906 mg/ml): 3.67 | Mean no. of positive wells ([2]; TA100−S9, .007813 mg/ml): 6.33 | Mean no. of positive wells ([2]; TA100−S9, .015625 mg/ml): 7.33 | Mean no. of positive wells ([2]; TA100−S9, .03125 mg/ml): 5.00 | Mean no. of positive wells ([2]; TA100−S9, .0625 mg/ml): 5.67 | effect on IAA-induced ATP loss (HT22 cells [12]): significantly attenuate IAA-induced ATP loss | increase in survival (HT22 hippocampal neurons; IAA assay): 621% | maximal level of protection, of total cell survival (HT22 hippocampal neurons; IAA assay): approximately 60% | EC50 (HT22 hippocampal neurons; read-out: EC50, neuroprotection in the IAA assay, estimated, 20 μM IAA, HT22 cells): ~1 µM | Half-life t1/2 [13]: < 10 min | Half-life t1/2, calculated value in parentheses ([13]; mouse): 27 min | Percent remaining of initial compound ([13]; mouse, 10 min): 17.2% | Percent remaining of initial compound ([13]; mouse, 20 min): 19.8% | Percent remaining of initial compound ([13]; mouse, 0.5 h): 10.0% | Percent remaining of initial compound ([13]; mouse, 1 h): 13.8% | drug metabolized ([13]; mouse, 1 h): 86% | EC50 (HT22 hippocampal cells): 1 to 5 µM

Reference: PMC3191534 (Translational stroke research, 2011)
